The results in this text go back to ChEMBL document CHEMBL3763084, “Design and synthesis of substituted pyrido[3,2-d]-1,2,3-triazines as potential Pim-1 inhibitors” (Bioorg Med Chem Lett, 2016).

Calls of active or inactive are those of the source. The rule behind the calls is not given here.

The first experiment concerns PC-3. Description: Effect on PIM1 expression in human PC3 cells at 5 to 20 uM after 24 hrs by western blot analysis. Type of experiment: functional, cell-based.
Conditions: not given
In outline: (§1)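 PC-3 cells were exposed for 24 h to the test compound at 0, 5, 10 or 20 μM, with DMSO as the negative control and a reference Pim-1 inhibitor at 10 μM. Lysates were analysed by western blot for BAD phospho-Ser112, 4E-BP1 phospho-Thr37/46, c-Myc and total Pim-1.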
Take `FC(F)(F)Oc1cccc(Nc2nnnc3ccc(N4CCC(N5CCCC5)CC4)nc23)c1`: the result was inactive.

A further experiment concerns the target T1, Serine/threonine-protein kinase pim-1 (Homo sapiens, UniProt P11309). Nature of the experiment: Inhibition of Pim1 in human PC3 cells assessed as decrease in c-Myc level at 5 to 20 uM after 24 hrs by western blot analysis. In kind it is cell-based. Conditions: PC-3. Put shortly: as §1
For the molecule `FC(F)(F)Oc1cccc(Nc2nnnc3ccc(N4CCC(N5CCCC5)CC4)nc23)c1`, the inhibition result is “Active”.

For a further experiment, the target named is T1, Serine/threonine-protein kinase pim-1. Conditions: PC-3, 10 uM.
Turning to `CN1CCC(CNc2ccc3ncc(-c4cccc(OC(F)(F)F)c4)n3n2)CC1` [SGI-1776], the inhibition entry was “Active”.

The next experiment has the same target. Particulars: PC-3, 10 uM. The source holds these as a separate data set.
Take `CN1CCC(CNc2ccc3ncc(-c4cccc(OC(F)(F)F)c4)n3n2)CC1` [SGI-1776]: the inhibition entry was “Active”.

For a further experiment the target is unchanged. Description: Inhibition of Pim 1 (unknown origin) after 50 mins by HTRF method.
Conditions: not given
Consider `CC(C)N1CCN(c2ccc3nnnc(Nc4cccc(OC(F)(F)F)c4)c3n2)CC1`, for which the IC50 is 1.08 µM.
In turn, `CC1CCCCN1c1ccc2nnnc(Nc3cccc(OC(F)(F)F)c3)c2n1` (stereo not given) returned an IC50 of 1.31 µM.
Molecule `CCN1CCN(c2ccc3nnnc(Nc4cccc(OC(F)(F)F)c4)c3n2)CC1` came in with an IC50 of 2.04 µM.
Same read-out and setting: for `FC(F)(F)Oc1cccc(Nc2nnnc3ccc(N4CCOCC4)nc23)c1` the value was 1.45 µM; for `CC(C)(C)OC(=O)N1CCC(CNc2ccc3nnnc(Nc4cccc(OC(F)(F)F)c4)c3n2)CC1`, > 10 µM.
Same read-out and setting: the figure for `CN1CCN(c2ccc3nnnc(Nc4cccc(OC(F)(F)F)c4)c3n2)CC1` is 0.6 µM.
The same measure, in the same setting: for `FC(F)(F)Oc1cccc(Nc2nnnc3ccc(N4CCCC4)nc23)c1` the value was > 10 µM; for `CC1CCN(c2ccc3nnnc(Nc4cccc(OC(F)(F)F)c4)c3n2)CC1`, > 10 µM.
Consider `OCCNc1ccc2nnnc(Nc3cccc(OC(F)(F)F)c3)c2n1`, for which 2.1 µM corresponded to half-maximal inhibition (IC50).
The same measure, in the same setting: for `CCOc1ccc2nnnc(Nc3cccc(OC(F)(F)F)c3)c2n1` the value was > 10 µM.
Same read-out and setting: for `FC(F)(F)Oc1cccc(Nc2nnnc3ccc(N4CCC(N5CCCC5)CC4)nc23)c1` the value was 1.05 µM; for `CN1CCC(CNc2ccc3nnnc(Nc4cccc(OC(F)(F)F)c4)c3n2)CC1`, 1.87 µM.
`FC(F)(F)Oc1cccc(Nc2nnnc3ccc(N4CCC(N5CCCCC5)CC4)nc23)c1` displayed an IC50 of 2.47 µM.
Same read-out and setting: for `FC(F)(F)Oc1cccc(Nc2nnnc3ccc(NCC4CCNCC4)nc23)c1` the value was 0.8 µM.
The same measure, in the same setting: for `CCCCOc1ccc2nnnc(Nc3cccc(OC(F)(F)F)c3)c2n1` the value was > 10 µM; for `COc1ccc2nnnc(Nc3cccc(OC(F)(F)F)c3)c2n1`, 2.02 µM; for `FC(F)(F)Oc1cccc(Nc2nnnc3ccc(Cl)nc23)c1`, > 10 µM.
Molecule `FC(F)(F)Oc1cccc(Nc2nnnc3ccc(N4CCNCC4)nc23)c1` came in with an IC50 of 0.69 µM.

The target is the same in the next experiment. Nature of the experiment: Inhibition of Pim1 in human PC3 cells assessed as decrease in BAD phosphorylation at Ser112 residue after 24 hrs by western blot analysis. Type of experiment: cell-based. Conditions: PC-3. In outline:
as §1
Take `FC(F)(F)Oc1cccc(Nc2nnnc3ccc(N4CCC(N5CCCC5)CC4)nc23)c1`: the inhibition result was “Dose-dependent effect”.

For another experiment the target is unchanged. Conditions: PC-3, 10 uM. The source holds these as a separate data set.
Regarding `CN1CCC(CNc2ccc3ncc(-c4cccc(OC(F)(F)F)c4)n3n2)CC1` [SGI-1776], the inhibition result is “Active”.

The subject of the next experiment is LNCaP. Nature of the experiment: Antiproliferative activity against human LNCAP cells after 96 hrs by MTT assay. In kind it is functional, cell-based.
Conditions: not given
As to `CC(C)N1CCN(c2ccc3nnnc(Nc4cccc(OC(F)(F)F)c4)c3n2)CC1`, it took 10.7 µM to reach half-maximal inhibition (IC50).
Same read-out and setting: the figure for `CCN1CCN(c2ccc3nnnc(Nc4cccc(OC(F)(F)F)c4)c3n2)CC1` is 14.3 µM.
Still for that read-out and setting: for `FC(F)(F)Oc1cccc(Nc2nnnc3ccc(N4CCOCC4)nc23)c1` the value was 31 µM; for `CC(C)(C)OC(=O)N1CCC(CNc2ccc3nnnc(Nc4cccc(OC(F)(F)F)c4)c3n2)CC1`, > 100 µM; for `CN1CCN(c2ccc3nnnc(Nc4cccc(OC(F)(F)F)c4)c3n2)CC1`, 20.3 µM.
Still for that read-out and setting: the figure for `FC(F)(F)Oc1cccc(Nc2nnnc3ccc(N4CCCC4)nc23)c1` is > 100 µM.
On to `OCCNc1ccc2nnnc(Nc3cccc(OC(F)(F)F)c3)c2n1`, for which the IC50 turned out to be 42.9 µM.
In the case of `CCOc1ccc2nnnc(Nc3cccc(OC(F)(F)F)c3)c2n1`, the IC50 was > 100 µM.
Still for that read-out and setting: the figure for `FC(F)(F)Oc1cccc(Nc2nnnc3ccc(N4CCC(N5CCCC5)CC4)nc23)c1` is 10.7 µM; for `CN1CCC(CNc2ccc3nnnc(Nc4cccc(OC(F)(F)F)c4)c3n2)CC1` it is 17.3 µM.
Consider `FC(F)(F)Oc1cccc(Nc2nnnc3ccc(N4CCC(N5CCCCC5)CC4)nc23)c1`, for which the IC50 was 4.9 µM.
The molecule `FC(F)(F)Oc1cccc(Nc2nnnc3ccc(NCC4CCNCC4)nc23)c1` yielded an IC50 of 11.5 µM.
The molecule `CN1CCC(CNc2ccc3ncc(-c4cccc(OC(F)(F)F)c4)n3n2)CC1` [SGI-1776] registered a half-maximal inhibitory concentration (IC50) of 6.85 µM.
For `FC(F)(F)Oc1cccc(Nc2nnnc3ccc(Cl)nc23)c1`, the IC50 worked out at 8.62 µM.
On the same count and under the same terms, for `FC(F)(F)Oc1cccc(Nc2nnnc3ccc(N4CCNCC4)nc23)c1` the value was 8.51 µM.

The target in a further experiment is T1, Serine/threonine-protein kinase pim-1. Nature of the experiment: Inhibition of Pim1 in human PC3 cells assessed as decrease in 4E-BP1 phosphorylation at Thr37/46 residue after 24 hrs by western blot analysis. In kind it is cell-based. Conditions: PC-3. Put shortly: as §1
Take `FC(F)(F)Oc1cccc(Nc2nnnc3ccc(N4CCC(N5CCCC5)CC4)nc23)c1`: the inhibition result was “Dose-dependent effect”.

System in another experiment: not listed separately
Description: Antiproliferative activity against human PC3 cells after 96 hrs by MTT assay. Type of experiment: functional, cell-based. Particulars: PC-3, 96 h.
As for `CC(C)N1CCN(c2ccc3nnnc(Nc4cccc(OC(F)(F)F)c4)c3n2)CC1`, 13.8 µM corresponded to half-maximal inhibition (IC50).
The molecule `CCN1CCN(c2ccc3nnnc(Nc4cccc(OC(F)(F)F)c4)c3n2)CC1` gave a half-maximal inhibitory concentration (IC50) of 16.9 µM.
The same measure, in the same setting: for `FC(F)(F)Oc1cccc(Nc2nnnc3ccc(N4CCOCC4)nc23)c1` the value was 41 µM; for `CC(C)(C)OC(=O)N1CCC(CNc2ccc3nnnc(Nc4cccc(OC(F)(F)F)c4)c3n2)CC1`, > 100 µM.
As for `CN1CCN(c2ccc3nnnc(Nc4cccc(OC(F)(F)F)c4)c3n2)CC1`, the IC50 amounted to 24 µM.
Still for that read-out and setting: the figure for `FC(F)(F)Oc1cccc(Nc2nnnc3ccc(N4CCCC4)nc23)c1` is > 100 µM.
The same measure, in the same setting: the figure for `OCCNc1ccc2nnnc(Nc3cccc(OC(F)(F)F)c3)c2n1` is > 100 µM; for `CCOc1ccc2nnnc(Nc3cccc(OC(F)(F)F)c3)c2n1` it is > 100 µM.
Still for that read-out and setting: the figure for `FC(F)(F)Oc1cccc(Nc2nnnc3ccc(N4CCC(N5CCCC5)CC4)nc23)c1` is 8.16 µM; for `CN1CCC(CNc2ccc3nnnc(Nc4cccc(OC(F)(F)F)c4)c3n2)CC1` it is 15.8 µM; for `FC(F)(F)Oc1cccc(Nc2nnnc3ccc(N4CCC(N5CCCCC5)CC4)nc23)c1` it is 5.58 µM.
In turn, `FC(F)(F)Oc1cccc(Nc2nnnc3ccc(NCC4CCNCC4)nc23)c1` displayed an IC50 of 8.32 µM.
Same read-out and setting: for `CN1CCC(CNc2ccc3ncc(-c4cccc(OC(F)(F)F)c4)n3n2)CC1` [SGI-1776] the value was 4.86 µM.
Same read-out and setting: for `FC(F)(F)Oc1cccc(Nc2nnnc3ccc(Cl)nc23)c1` the value was 5.99 µM; for `FC(F)(F)Oc1cccc(Nc2nnnc3ccc(N4CCNCC4)nc23)c1`, 11.5 µM.
